# Key:
# [1] = molecular target: Endothelial PAS domain-containing protein 1 (Homo sapiens, UniProt Q99814); test: Inhibition of HIF-2alpha activity in human 786-O cells by luciferase assay; format: cell-based
# How it was run: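 Cells seeded at 5000 per well and allowed to attach overnight, then exposed to test samples or controls the next day. Incubation lasted one day so the HIF-2 signal could drop. Luciferin was then added to the cells and the luciferase signal read.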
# [2] = Cytotoxicity against human 786-O cells by XTT assay; format: functional, cell-based; details: 786-0
# Sequence of Endothelial PAS domain-containing protein 1 (Q99814 whole entry, the tested form may be a part): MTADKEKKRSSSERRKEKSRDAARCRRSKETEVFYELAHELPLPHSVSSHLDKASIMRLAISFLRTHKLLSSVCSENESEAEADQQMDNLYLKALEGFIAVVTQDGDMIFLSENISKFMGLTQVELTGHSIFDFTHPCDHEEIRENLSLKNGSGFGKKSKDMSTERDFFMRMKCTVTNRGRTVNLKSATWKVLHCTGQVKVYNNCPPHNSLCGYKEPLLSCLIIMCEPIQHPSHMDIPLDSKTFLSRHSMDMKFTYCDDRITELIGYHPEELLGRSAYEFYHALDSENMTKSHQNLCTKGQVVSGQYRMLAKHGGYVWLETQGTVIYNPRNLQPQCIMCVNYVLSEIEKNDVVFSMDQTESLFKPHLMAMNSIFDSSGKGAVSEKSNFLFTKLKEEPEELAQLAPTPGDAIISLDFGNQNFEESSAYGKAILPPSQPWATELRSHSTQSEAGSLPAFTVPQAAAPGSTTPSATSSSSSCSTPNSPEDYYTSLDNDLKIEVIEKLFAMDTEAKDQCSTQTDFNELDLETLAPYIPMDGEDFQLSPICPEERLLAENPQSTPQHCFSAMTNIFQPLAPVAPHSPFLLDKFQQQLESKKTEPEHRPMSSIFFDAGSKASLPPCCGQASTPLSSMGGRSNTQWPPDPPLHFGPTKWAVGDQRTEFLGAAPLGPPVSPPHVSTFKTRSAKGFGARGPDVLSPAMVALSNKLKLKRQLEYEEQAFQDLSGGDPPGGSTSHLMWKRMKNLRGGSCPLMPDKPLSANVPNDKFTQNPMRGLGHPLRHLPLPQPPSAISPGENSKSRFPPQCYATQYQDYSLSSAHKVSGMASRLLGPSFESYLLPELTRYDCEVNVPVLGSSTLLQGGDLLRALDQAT
SMILES,EC50 [1],IC50 [2],EC50 ([1]; read-out: EC50) [µM],"IC50 ([2]; Homo sapiens, read-out: IC50) [µM]"
C/C1=C\C=C(\C(C)C)CCC2=CCC[C@](C)(OC2=O)[C@H](O)CC1,Not Active,Not Active,,
C=C(C)[C@@H]1CC(=O)/C(C)=C/CC/C(C)=C/CC[C@]2(C)O[C@@H]2C1,,,108,147
CC1=C2CC/C(C)=C/CC[C@]3(C)O[C@@H]3CC/C(C)=C/[C@H]2OC1,,,183,291
C/C1=C\CC[C@]2(C)O[C@@H]2CC/C(C)=C/C=C(/C(C)(C)O)CC1,Not Active,Not Active,,
C=C1CC/C=C(/C)CC[C@@H]2C([C@@H](OC(C)=O)[C@H](C=C(C)C)OC(C)=O)=CO[C@H](OC(C)=O)[C@@H]12,,,3.4,5.2
C=C1C[C@@H](O)/C=C(/C)CC[C@@H]2C([C@@H](OC(C)=O)[C@H](C=C(C)C)OC(C)=O)=CO[C@H](OC(C)=O)[C@@H]12,,,6.2,26.3
C=C1CC[C@H](OO)C(=C)CC[C@@H]2C([C@@H](OC(C)=O)[C@H](C=C(C)C)OC(C)=O)=CO[C@H](OC(C)=O)[C@@H]12,,,11.8,14.2
C=C(C)/C1=C/C=C(\C)CC[C@@H](O)[C@]2(C)CCC=C(CC1)C(=O)O2 (relative stereo),Not Active,Not Active,,
COC(C)(C)/C1=C/C=C(\C)CC[C@H]2O[C@@]2(C)CC/C=C(\C)CC1 (relative stereo),,,149,134
